Measurements: the EternaBench riboswitch data

Experiments:
MS2 coat protein [1] = test: apparent Kd, MS2 coat protein; higher = weaker binding; RNA-MaP array; theophylline 2 mM where present
How it was run: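 The apparent Kd is the median of filtered binding-curve fits, one per cluster, to green signal normalised to red-channel RNA signal and control-cluster median Fmax. The clusters were on Illumina sequencing chips, and stalled E. coli RNA polymerase had transcribed the designs on them. Titration used SNAP-549-labelled MS2 coat protein from 0.7 or 1.5 nM, doubling to 3 µM, without and then with constant ligand, in 100 mM Tris-HCl pH 7.5, 80 mM KCl, 4 mM MgCl2, BSA, DTT, yeast tRNA and Tween-20.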

MS2 coat protein [2] = test: apparent Kd, MS2 coat protein; higher = weaker binding; RNA-MaP array
How it was run: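 RNA designs were transcribed from sequenced DNA templates on an Illumina sequencing chip and then incubated at room temperature with fluorescently labeled MS2 coat protein at 1.5 nM to 3 μM, with or without input ligand, in Tris-HCl pH 7.5 buffer containing KCl, MgCl2, BSA, DTT, tRNA and Tween20. Incubation lasted 0.8–1.5 h at the lowest protein concentrations and 10–20 min at the highest. Apparent Kd is the median of binding-curve fits made for each cluster. Designs measured on fewer than 10 clusters were excluded.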

[3] = designed as: OFF switch for theophylline, no ligand
[4] = ligand present: theophylline, designed as: OFF switch for theophylline
[5] = designed as: ON switch for theophylline, no ligand
[6] = ligand present: theophylline, designed as: ON switch for theophylline
[7] = designed as: ON switch for flavin mononucleotide, no ligand
[8] = ligand present: flavin mononucleotide, designed as: ON switch for flavin mononucleotide
[9] = designed as: OFF switch for flavin mononucleotide, no ligand
[10] = ligand present: flavin mononucleotide, designed as: OFF switch for flavin mononucleotide
[11] = designed as: ON switch for tryptophan, no ligand
[12] = ligand present: tryptophan, designed as: ON switch for tryptophan

Sequence | apparent Kd (MS2 coat protein [1]; [3]) [nM] | apparent Kd (MS2 coat protein [1]; [4]) [nM] | further results
AAAACACAUGAGGAUCACCCAUGUCAUGAUACCAGUCCACAUGAGGACCCUUGGCAGCAUAAAAUGGGUAACAUGAGGAUAACCC | 29.6 | 82.8 | 
AAAGAUACCAGAGAUACCAGCCAAAAUUAAAAUAAAACCUCACAUGAGGAUCACCCAUGUGGCCCUUGGCAGCUCCCUUGGCAGC | 12.5 | 53.7 | 
AACAUGAGGAUCACCCAUGUCAUGUUGGAUACCAGCCAAUAAUAAGGCCCUUGGCAGCUAUAGAUCGAUGAUCCAUGAGGAUCAC | 34.5 | 25.3 | 
AAGCAGGGUGUAAAAUAAAUAAUCACUGAUACCAGACUAUGAGAUGUCCCUUGGCAGCAGAAACAUGAGGAUCACCCAUGUAAUA | 22.7 | 32.3 | 
AAUAAGUACUUUGAUACCAGCCUGCCAUCAUGCUAAUUUACAUGAGGAUCACCCAUGUUAGGCCCUUGGCAGCAAAGUGCAAUAA | 12.5 | 25.6 | 
AAUUAAUUAACCGAUACCAGCCAACCAAAACAUGAGGAUCACCCAUGUAAGAAGAAGGGUGGCCCUUGGCAGCGGUUAAUUAAUU |  |  | apparent Kd (MS2 coat protein [1]; [5]): 27.8 nM; apparent Kd (MS2 coat protein [1]; [6]): 9.07 nM
ACAUGAACAUGAGGAUCACCCAUGUGGGAUACCAGCGUGUAUGAGCGCCCUUGGCAGCUCAUGACAUGAGGAUCACCCAUGUUGG | 262 | 453 | 
ACAUGAGGAUCACCCAUGUAACGUCUUGAUACCAGACGAGAAGUAGUCCCUUGGCAGCAAAUACGUGAGGGUCACACAUGUGUAA | 23.4 | 61.5 | 
ACGAACGAUAGUGAUACCAGACGUACAUGAGGAUCACCCAUGUUGUAAACAUGGUUAAUAGUCCCUUGGCAGCACGAUAAGUUCG | 575 | 499 | 
ACGACGCAUAGUGAUACCAGUAGAACAUGAGGAUCACCCAUGUCUGUGACGCACCACCUCUGCCCUUGGCAGCACUAUGCGUCAG |  |  | apparent Kd (MS2 coat protein [1]; [5]): 22.7 nM; apparent Kd (MS2 coat protein [1]; [6]): 22.9 nM
ACGUCAACCCUUAUGUUGAUGCAAGACGAUACCAGCCUGGAUACAGGCCCUUGGCAGCGUCAACAUGAGGAUCACCCAUGUAAUA |  |  | apparent Kd (MS2 coat protein [1]; [5]): 82.8 nM; apparent Kd (MS2 coat protein [1]; [6]): 118 nM
AGACAUGAGGAUCACCCAUGUAGCAUGGAUACCAGAUGUAGAUUAGUCCCUUGGCAGCUGUGGUGAAGUGAUGCAUUGCUCCUAG | 63.2 | 61.6 | 
AGACAUGAGGAUCACCCAUGUAGUACGGAUACCAGAUCCAGAUGCGUCCCUUGGCAGCUGUAGUACAGCGUUACAUCGCUCGUAG | 20.8 | 32.1 | 
AGACAUGAGGAUCACCCAUGUAGUACGGAUACCAGAUCCAGAUGUAUCCCUUGGCAGCUGUGGUACAGCGUUGCAACGCUCCUAG | 16 | 15.3 | 
AGACAUGAGGAUCACCCAUGUAGUACGGAUACCAGAUCCAGAUUUAUCCCUUGGCAGCUGUGGUACAGCGUUGCAACGCUCCUAG | 17.5 | 17.5 | 
AGCCCUGUACUAGAUACCAGCUACAUGAGGAUCACCCAUGUGCGUCAAGACUGACUGUGUGGCCCUUGGCAGCUGCUCGCAUGUA | 146 | 208 | 
AGCCUAUUACAUGAGGAUCACCCAUGUGAUACCAGUCAGGAAACUGACCCUUGGCAGCGCAUGAGGAUCACCCAUGCGCGAGGCA | 11 | 11.9 | 
GUUAUCGAACAUGAGGAUCACCCAUGUCAGAGCGGCCGACAGAGAAGGCCAAUUGACAAAUGAUUGGAGGAUAUCUGUACUUUU |  |  | apparent Kd (MS2 coat protein [2]; [7]): 19.3 nM; apparent Kd (MS2 coat protein [2]; [8]): 7.57 nM
GUUGCCCAGCGAGGAUAUGUGAACCGGCUGCUCACAGAAGGCGCAAAUGAUUUUCAUUAUUCCCGACAUGAGGAUCACCCAUGU |  |  | apparent Kd (MS2 coat protein [2]; [9]): 21.9 nM; apparent Kd (MS2 coat protein [2]; [10]): 16.3 nM
UAAAACAUGAGGAUCACCCAUGUAUUGAGUCGAGGACCGGUACGGCCGCCACUCGGCAAUAAUAACGACGCAUAGCAUGUAGGAA |  |  | apparent Kd (MS2 coat protein [2]; [11]): 12.7 nM; apparent Kd (MS2 coat protein [2]; [12]): 14.5 nM
UAAAUCUUACAACACAUGAGGAUCACCCAUGUACGGGCGGGAUAGGAUAUCGAAAUGGUCUCAAACGAGAAGGAUCCUUCUUAU |  |  | apparent Kd (MS2 coat protein [2]; [7]): 46.7 nM; apparent Kd (MS2 coat protein [2]; [8]): 27.8 nM
UACAAACAUGAGGAUCACCCAUGUAGUGAUACCAGCAUAACAGAUUGCCCUUGGCAGCACCGGUUUGUACUCAAACGAAGUACGG |  |  | apparent Kd (MS2 coat protein [2]; [5]): 64.2 nM; apparent Kd (MS2 coat protein [2]; [6]): 52.3 nM
UACUCGACUUAGAAGGGUUUGUGGACAGCCAGUGGCGUGCGUACAUGAGGAUCACCCAUGUCUCAACAGGAUAUAAGCAUUAGC |  |  | apparent Kd (MS2 coat protein [2]; [9]): 35 nM; apparent Kd (MS2 coat protein [2]; [10]): 27 nM
UAGAAACGUACGGCCGCCACUCGGAAUUGGCUCAGACCAUACGUACAUGAGGAUCACCCAUGUUAGAGGACCGGGUAUAAUCUAA |  |  | apparent Kd (MS2 coat protein [2]; [11]): 26.7 nM; apparent Kd (MS2 coat protein [2]; [12]): 20.3 nM
UAGAAUUAAGGAUAUACAGGAUCCGUACAAAUAUUGAUAGGACAUGAGGAUCACCCAUGUAGAAGGUAAGGCAG |  |  | apparent Kd (MS2 coat protein [2]; [9]): 21.1 nM; apparent Kd (MS2 coat protein [2]; [10]): 17.2 nM
